{"data": "Measured values pooled from the literature", "target": "Serine/threonine-protein kinase MRCK beta (CDC42BPB, Homo sapiens, UniProt Q9Y5S2)", "note": "Lines come from different studies, so protocols differ."}
{"SMILES": "N[C@@H]1CCN(c2nccc(-c3cnn4ncccc34)n2)C1", "test": "binding", "conditions": "1 µM", "remaining binding": "100%"}
{"SMILES": "COc1cnc(Nc2cccc(S(N)(=O)=O)c2)nc1N1CCN(c2ccccc2)CC1", "test": "binding, competition with immobilised ligand", "conditions": "1 µM", "remaining binding": "99%"}
{"SMILES": "Nc1ncc2c(n1)-c1c([nH]c3ccc(C#CC4CC4)cc13)CCCC2", "test": "binding, competition with immobilised ligand", "conditions": "1 µM", "remaining binding": "93%"}
{"SMILES": "Nc1c(C(=O)NCc2ccc(C(=O)NCCCC3CCCCC3)cc2)cnn1-c1ccccc1", "test": "cell-free assay, competition with immobilised ligand", "conditions": "0.1 µM", "remaining binding": "100%"}
{"SMILES": "C=CC(=O)N1CCC(C(=O)NCC(=O)N2CCN(c3nc(-c4cnc(N)nc4C(F)F)nc(N4CCOCC4)n3)CC2)CC1", "test": "binding, competition with immobilised ligand", "conditions": "1 µM", "remaining binding": "99%"}
{"SMILES": "CN(CCCC(F)(F)F)c1nccc(-c2cnn3ncccc23)n1", "test": "binding", "conditions": "1 µM", "remaining binding": "63%"}
{"SMILES": "O=C(NCCCN1CCOCC1)c1ccc(Nc2ncc(Cl)c(-c3ccc(Cl)s3)n2)cc1", "test": "binding, competition with immobilised ligand", "conditions": "1 µM", "remaining binding": "100%"}
{"SMILES": "COc1cnc(Nc2cccc(S(N)(=O)=O)c2)nc1N1CCN(c2ccccc2)C(=O)C1", "test": "binding, competition with immobilised ligand", "conditions": "1 µM", "remaining binding": "100%"}
{"SMILES": "Cc1cc(-n2nc(Cc3cc(F)cc(C(F)(F)F)c3)nc2C)ccc1C(N)=O", "test": "cell-free assay, competition with immobilised ligand", "conditions": "1 µM", "remaining binding": "100%"}
{"SMILES": "CN(c1nccc(-c2cnn3ncccc23)n1)C1CC1", "test": "binding", "conditions": "1 µM", "remaining binding": "86%"}
{"SMILES": "CNC(=O)c1ccc(Nc2ncc(C(F)(F)F)c(NCc3nccnc3N(C)S(C)(=O)=O)n2)cc1", "test": "cell-free assay, competition with immobilised ligand", "conditions": "0.1 µM", "remaining binding": "90%"}
{"SMILES": "O=C(c1ccc(Nc2ncc(Cl)c(-c3cc4ccccc4s3)n2)cc1)N1CCC(N2CCCC2)CC1", "test": "binding, competition with immobilised ligand", "conditions": "1 µM", "remaining binding": "56%"}
{"SMILES": "CO[C@@H](C)c1c(Nc2ccc([C@@H](N(C)C(=O)C3CCS(=O)(=O)CC3)C(F)(F)F)cc2)cnc2cc(Cl)nn12", "test": "cell-free assay, competition with immobilised ligand", "conditions": "1 µM", "remaining binding": "89%"}
{"SMILES": "O=C(c1ccc(Nc2ncc(Cl)c(-c3ccc(Cl)s3)n2)cc1)N1CCC(N2CCCC2)CC1", "test": "binding, competition with immobilised ligand", "conditions": "1 µM", "remaining binding": "92%"}
{"SMILES": "Cc1cnn2ncc(-c3ccnc(N(C)C)n3)c2c1", "test": "binding", "conditions": "1 µM", "remaining binding": "100%"}
{"SMILES": "O=C(Nc1c[nH]nc1C(=O)NC1CCNCC1)c1cc(F)cc(F)c1", "test": "binding, competition with immobilised ligand", "conditions": "1 µM", "remaining binding": "100%"}
{"SMILES": "COCCOc1nc(-c2ccc(Cl)nc2)nc2c1CN(C(=O)c1ncn3ccccc13)CC2", "test": "cell-free assay, competition with immobilised ligand", "conditions": "0.1 µM", "remaining binding": "100%"}
{"SMILES": "CC1CCCN1c1nccc(-c2cnn3ncccc23)n1 (centres unmarked)", "test": "binding", "conditions": "1 µM", "remaining binding": "97%"}
{"SMILES": "O=C(O)c1cc(-c2ccc(C3CCNCC3)cc2)c2ccc(-c3ccc(C(F)(F)F)cc3)cc2c1", "test": "cell-free assay, competition with immobilised ligand", "conditions": "1 µM", "remaining binding": "100%"}
{"SMILES": "FC(F)(F)Oc1cccc(-c2cnc3ccc(-c4ccncc4)nn23)c1", "test": "cell-free assay, competition with immobilised ligand", "conditions": "5 µM", "remaining binding": "22%"}
